Reference: ChEMBL document CHEMBL4513216, “Probing the Open Global Health Chemical Diversity Library for Multistage-Active Starting Points for Next-Generation Antimalarials” (ACS Infect Dis, 2020)

experiment: Toxicity liver stage against HepG2, at 10uM; type: cell-based; parameters: test concentration 10 uM, cell line HepG2-A16-CD81EGFP; settings: human, HepG2-A16-CD81EGFP cells; read-out: INHIBITION
Method in brief: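 Uninfected HepG2-A16-CD81EGFP cells, 3 × 10^3 per well, 1536-well, plated on prespotted compound at 10 μM final, parasite-free screening media added to match infected plates; puromycin 10 μM positive, DMSO 0.5% negative; run in parallel with 48 h PbLuc assay at 37 °C, 5% CO2; viability by CellTiter-Glo luminescence, normalized to controls.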

Row | SMILES | cytotoxicity at 10 µM [%]
1 | CSc1ccc(CCNC(=O)Cc2c(C)n[nH]c2C)cc1 | 1.02
2 | COc1ccc2cnn(CC(=O)NC3CCCC3)c(=O)c2c1OC | -2.86
3 | CC1(C)OCC2(CO1)CN(S(=O)(=O)c1ccc(Br)s1)C2 | -7.31
4 | COc1ccc(S(=O)(=O)Nc2cnc(N(C)C)nc2)cc1 | -4.45
5 | COCC1CN(C(=O)c2cnc(C)cn2)Cc2ncnn2C1 (stereo not given) | 2.31
6 | Cc1nn(C)cc1-c1cc(C(F)(F)F)nc(NC2CCN(C)CC2)n1 | 11.7
7 | O=C(NC[C@]1(O)CN(Cc2ncccc2F)C[C@H]1O)c1cc[nH]n1 | -6.07
8 | CN1CCC(c2nnc3n2CCN(S(=O)(=O)c2ccccc2)C3)CC1 | -2.02
9 | COc1cc2c(cc1CN1CCc3sccc3C1C)OCCO2 (stereo not given) | 8.92
10 | CN1CCCC1c1cncc(C(=O)NCc2ccccc2)n1 (stereo not given) | -1.67
11 | c1cnc(N2CCC(OCCN3CCCCC3)C2)nc1 (stereo not given) | -47.3
12 | COc1ccc(Br)cc1NCC(=O)NC(C)(C#N)C1CC1 (stereo not given) | 23.4
13 | Cc1oc(C)c(C(=O)Nc2ccccn2)c1C | -9.78
14 | CC(=O)C(Cc1ccccc1)NC(=O)CSc1nncn1C (stereo not given) | 3.16
15 | COc1cccc(CC(C)NC(=O)c2ccc(CNC(C)=O)cc2)c1 (stereo not given) | 7.21
16 | COc1cccc(CC(C)NC(=O)NCc2ccn(C)c2)c1 (stereo not given) | 0.166
17 | COCCCN1Cc2cccc(NC(=O)c3ccccc3C)c2C1 | 13.4
18 | Cc1cc(NC(=O)N2CCN(C)CC2C)n(C)n1 (stereo not given) | 9.92
19 | COc1ccc(S(=O)(=O)NC(=O)c2cscn2)cc1C | 6.84
20 | Cc1c(C(=O)NC(C)CC(=O)c2cccs2)cnn1C (stereo not given) | -8.71
21 | COCCNC(=O)CCNC(=O)c1ccc(N2CCC(C)=N2)cc1 | 2.07
22 | CC(=O)NCCCSC1CCN(c2c(F)cccc2F)C1=O (stereo not given) | -6.35

Row | SMILES | cytotoxicity at 10 µM [%]
23 | NC(=O)c1cccc(NC(=O)CSc2ccc3c(c2)CCC3)c1 | 21.4
24 | COC(=O)c1ccc(NC(=O)CN2CCCCC2C2OCCO2)cc1 (stereo not given) | 42.5
25 | O=C(Nc1cccc(N2CCN(CC3CC3)CC2)c1)C1CCOC1 (stereo not given) | 1.68
26 | CCNc1nnc(SCC(=O)N2CCN(Cc3ccc(Cl)s3)CC2)s1 | 15.2
27 | CN(CC(F)(F)F)C(=O)COc1nc(Cc2ccc(F)cc2)no1 | 9.36
28 | Cc1n[nH]c(C2CN(C(=O)c3scnc3C)CCO2)n1 (stereo not given) | 10.6
29 | CCN(C)C(=O)CCC(=O)c1cccs1 | 3.9
30 | Cc1n[nH]c(C)c1C1CCCN1C(=O)Cc1cccc(F)c1 (stereo not given) | 4.8
31 | O=C(NCC(=O)N1CC2(CCCC2)c2c(F)cccc21)C1CC1 | -3.47
32 | CS(=O)(=O)Cc1nc(CNc2c(F)cc(F)cc2F)cs1 | -4.73
33 | COc1ccnc(NCC2CN(C3CC3)CCO2)n1 (stereo not given) | -7.97
34 | Cc1ccccc1C(NC(=O)Cn1cc(C2CC2)nn1)C1CC1 (stereo not given) | -1.03
35 | c1cc(-c2nnc(C3(c4ccc5c(c4)OCO5)CCOCC3)o2)ccn1 | -0.973
36 | COc1ccc(Cn2nnnc2SCC2CCCN(C)C2)cc1 (stereo not given) | -1.33
37 | Cc1nnc(SC2CCN(c3sccc3C#N)C2=O)[nH]1 (stereo not given) | 7.25
38 | CS(=O)(=O)c1nccn1Cc1ccncc1 | 14.5
39 | COc1ccc(S(=O)(=O)N2CC(CC(=O)O)c3ccccc32)cc1 (stereo not given) | 6.04
40 | Cc1cc(C)cc(CNc2ccc(C(=O)NC(C)CO)cc2)c1 (stereo not given) | -5.48
41 | CC(C)OCc1noc(C2CCOC2)n1 (stereo not given) | 1.19
42 | Cc1cc(C(=O)N(C)C)c2c(Br)cccc2n1 | -6.4
43 | COCC(=O)N1CCN(C(C)c2ncc(-c3ccccc3)o2)CC1 (stereo not given) | 5.66
44 | CC(c1cc(F)ccc1F)N(C)CCS(=O)(=O)CCC(N)=O (stereo not given) | -47

Row | SMILES | cytotoxicity at 10 µM [%]
45 | CCOCc1nnc(NCc2cccc(C)c2)o1 | 16.3
46 | Cc1ccc(Cl)c2c1C1(NC(=O)c3cccnc3N1)C(=O)N2 (stereo not given) | 11.9
47 | CCn1nc(C)cc1C(=O)N1C[C@@H]2C[C@@H](c3nnc(C)[nH]3)O[C@@H]2C1 | -1.87
48 | Cn1nccc1C(=O)N1C[C@@H]2CN(S(C)(=O)=O)CCO[C@@H]2C1 | 9.61
49 | c1cc2nc(C3CCNCC3)nn2cc1NC1CCC1 | -98.8
50 | O=C(NCc1ccccc1)N1CCc2ncnc(NC3CC3)c2CC1 | -100
51 | O=C1NCCO[C@H]2CN(C(=O)CC3Cc4ccccc4C3)CC[C@@H]12 | -106
52 | O=C(c1ncccn1)N1CCC[C@]2(C[C@H](OCC3CC3)CO2)C1 | -86
53 | O=C(CO)N1C[C@H]2CN(Cc3cccc(F)c3)C(=O)[C@H]2C1 | -82.3
54 | Cn1cnc2c1C(COCC1CCOCC1)CN(C(=O)c1ccoc1)C2 (stereo not given) | -7.8
55 | Cc1ncnc(NC(CC(C)(C)C)c2cccnc2)c1C (stereo not given) | 1.65
56 | O=C1CCC2(CCN(Cc3ccoc3)CC2)N1OCc1ccccc1F | 2.37
57 | O=C1N(Cc2cccc(F)c2F)CCCC1(O)CNCc1ccccc1 (stereo not given) | -9.45
58 | CCc1c(C(=O)N2CCC3(CCCN(CCO)C3=O)C2)csc1C (stereo not given) | -128
59 | CC(C)(O)CCc1cccc(C(=O)N2CCC[C@H]2C(N)=O)c1 | 10.4
60 | Cc1n[nH]c(C)c1CN(C)C(C(=O)O)c1c(F)cccc1OC(C)C (stereo not given) | -56.1
61 | CN1CCC(c2n[nH]c(=O)n2CC2CCCCC2)CC1 | -45.2
62 | COc1ccc(OC)c(-n2cnnc2CCN)c1 | 9.83
63 | Cc1ncsc1CCN(C)C(=O)CN1CCOc2ccccc2C1 | 5.72
64 | CC1=CC[C@@H]2CN(C(=O)c3ccc(-c4nc[nH]n4)cc3)C[C@@H]2C1 | 0.417
65 | Cc1nc(NC2(CN3CCCCC3)CCCCC2)c2cnn(C)c2n1 | 3.94
66 | CCc1nn(C)c(Cl)c1CN1CCN(c2ccc(C(N)=O)cn2)CC1 | 9.83

Row | SMILES | cytotoxicity at 10 µM [%]
67 | CCCn1cc(C(=O)NC(CC(=O)O)c2ccccc2F)c(C)n1 (stereo not given) | -43.9
68 | CC(C)c1cc(C(=O)N2CCCC(Cn3cc(CO)nn3)C2)on1 (stereo not given) | -6.27
69 | CN(Cc1ccccc1)C1(C(=O)NCC(N)=O)Cc2ccccc2C1 | 2.45
70 | O=C1NC(C(=O)NCc2cccnc2Oc2ccc(F)c(F)c2)CO1 (stereo not given) | -0.115
71 | Cc1ncccc1OC1(C(=O)NCc2noc(C(C)C)n2)CCNCC1 | 5.68
72 | Cc1cn(CCn2ccnc2-c2sccc2C)nn1 | 15.9
73 | Cc1cc(C(=O)NCC2CCS(=O)(=O)C2)ccc1NC(=O)c1ccco1 (stereo not given) | 19
74 | CSc1ncc(C(=O)N2CCC(O)(CN3CCOCC3)C(C)(C)C2)cn1 (stereo not given) | -2.16
75 | CSCC1CCN(C(=O)Cn2ncc(N3CCCCC3)cc2=O)CC1 | -3.95
76 | NCCC1CN(Cc2cnc3c(-c4ccccc4)cnn3c2)CCO1 (stereo not given) | -3.92
77 | Cc1noc(C)c1C1CCCN1C(=O)CN1C(=O)OC(C)(C)C1=O (stereo not given) | -2.57
78 | CCNc1ccnc(N2CCCC(CCOC)(C(=O)O)C2)n1 (stereo not given) | 2.84
79 | COCCN(C)C[C@H]1CC[C@@H](Cc2ccc3c(cnn3C)c2)O1 | 0.255
80 | CCCc1nnc(N2CCC(N3CCCC(O)C3)CC2)o1 (stereo not given) | 13.6
81 | CO[C@@]1(C)C[C@@H](O)C12CCN(C(=O)c1ccccc1C(C)=O)CC2 | 3.51
82 | COc1cc(CNc2ccc(C)c(Cl)c2)ccc1OCC(N)=O | 7.1
83 | CCNc1c(NC(=O)NC(C)C)c(=O)oc2ccccc12 | 1.1
84 | CC(=O)Nc1ncc(S(=O)(=O)N2CCCC(C)C2)s1 (stereo not given) | 2.28
85 | CCN(c1ccc(C(=O)N2CCCCC2)cc1)S(=O)(=O)CC | 1.85
86 | COc1cccc(OCC2CCCN(c3cc(C(N)=O)ccn3)C2)c1 (stereo not given) | 2.13
87 | CC(C)c1csc(C(=O)N2CCCC(Cn3cc(CO)nn3)C2)n1 (stereo not given) | 6.29
88 | COC(=O)CCC(=O)N1CCc2[nH]nc(-c3ccc4c(c3)OCO4)c2C1 | -8.28

Row | SMILES | cytotoxicity at 10 µM [%]
89 | Cc1cc(-c2cnn(CCNC(=O)C3CCCO3)c2C2CC2)on1 (stereo not given) | -4.07
90 | CN(C)Cc1ccnc(C2CCCN2Cc2ccncc2)n1 (stereo not given) | 1.36
91 | Clc1ccc(CN2CCCCC2Cn2cncn2)c2ncccc12 (stereo not given) | -4.66
92 | CNS(=O)(=O)Cc1ccc(CNC(=O)c2ccc(C)[nH]c2=O)cc1 | -3.3
93 | COc1ccc(CNC2CCCN(Cc3noc(C)n3)C2)cc1F (stereo not given) | -12.5
94 | Cc1nc(C)n(CC2CCCN2Cc2nc(C3CC3)no2)n1 (stereo not given) | -12.5
95 | CN(C)c1cc2c(nn1)CCN(C(=O)C1Cc3ccccc3S1)C2 (stereo not given) | -9.52
96 | CCS(=O)(=O)N(C)C(=O)c1cc(C)n(-c2cccc(OC)c2)c1C | -2.35
97 | Cc1cc(CN2CCN(CC(O)C(C)(C)C)CC2)no1 (stereo not given) | -14.8
98 | Cc1nc(CN2CCCC(NCCOCC(F)(F)F)C2)no1 (stereo not given) | -11.1
99 | CCc1n[nH]c(C2CN(C(=O)c3csnn3)CCO2)n1 (stereo not given) | -2.5
100 | O=C(NCc1cccnc1)NC1CCC2(CCC(=O)N2CC2CC2)CC1 (stereo not given) | -114
101 | COc1ccc(CN2CCn3cc(CNC(=O)CC4CC4)nc3C2)cc1 | -82.6
102 | COc1ccc(CN2C[C@@H]3COC[C@H](N4CCN(C)CC4)[C@@H]3C2)cc1 | -85.6
103 | O=C(NC1CCCCC1)N1CCc2onc(COc3cccnc3)c2C1 | -69.9
104 | CCCS(=O)(=O)N1C[C@H](N(C)Cc2ccco2)[C@@H]2OCCC[C@@H]21 | -78.4
105 | O=C(NCc1ccccn1)[C@@H]1CC[C@@H]2[C@@H](CCN2c2ncc(F)cn2)O1 | -74.8
106 | O=c1cccnn1CC1CN(Cc2ccsc2)Cc2nccn2C1 (stereo not given) | 1.31
107 | O=C(c1cccnc1)N1CCC2(CC1)CNc1c(F)cccc12 | -1.02
108 | CN1CCN(Cc2cccnc2)C(=O)C12CCN(C1CCOC1)CC2 (stereo not given) | -111
109 | COc1ccc(-c2cc(C3=NC(=CN4CCN(C)CC4)NO3)[nH]n2)cc1 | -17.8
110 | CCc1nc(C)c(C(=O)N2C[C@@H]3CC[C@H]2CN(S(=O)(=O)N(C)C)C3)s1 | 25
